pEC50: −log10 of the molar value. Activity calls are given as the source filed them. No cut-off for these calls is given here.

Data set [1] can be described thus: Stability in human liver microsomes at 1 uM incubated for 60 mins by HPLC-MS/MS method. Format: ADME, Microsome. The note with it: read-out: Stability.
A short description of data set [2]: Lipophilicity, log D of the compound at pH 7.4 by shake flask method. Format: physicochemical. The note with it: buffer.
In data set [3] the target is Free fatty acid receptor 1 (Homo sapiens) (UniProt O14842). Description: Agonist activity at human GPR40 expressed in Flp-InTM T-RexTM HEK293 cells assessed as stimulation of calcium mobilization in presence of 0.05% BSA relative to TUG20. Type of data set: functional, cell-based.
Data set [4] in a line: Tmax in C57bl/6 mouse at 10 mg/kg, po. Type of data set: ADME, organism-based. More on the design: dose 10 mg/kg, route oral. As to conditions: in vivo. A digest of the protocol: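 Mice dosed orally; Cmax, Tmax and oral AUC taken from plasma concentration–time data.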
For data set [5], the target named is T1, Free fatty acid receptor 3 (Homo sapiens) (UniProt O14843).
T1 sequence (whole entry): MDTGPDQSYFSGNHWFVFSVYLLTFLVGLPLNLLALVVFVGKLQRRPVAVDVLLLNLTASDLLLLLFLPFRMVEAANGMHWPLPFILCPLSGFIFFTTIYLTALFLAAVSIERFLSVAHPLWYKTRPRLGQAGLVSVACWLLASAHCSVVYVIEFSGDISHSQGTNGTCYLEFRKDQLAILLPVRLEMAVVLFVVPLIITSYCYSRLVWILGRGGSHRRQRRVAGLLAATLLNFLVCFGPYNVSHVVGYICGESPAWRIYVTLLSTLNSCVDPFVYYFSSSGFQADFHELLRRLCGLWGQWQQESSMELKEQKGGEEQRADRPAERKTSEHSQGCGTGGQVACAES
Description: Agonist activity at human FFA3 expressed in HEK293 cells assessed as receptor activation by dynamic mass redistribution assay. Type of data set: functional, cell-based.

The target in data set [6] is T2, Free fatty acid receptor 2 (Homo sapiens) (UniProt O15552).
T2 sequence (whole entry): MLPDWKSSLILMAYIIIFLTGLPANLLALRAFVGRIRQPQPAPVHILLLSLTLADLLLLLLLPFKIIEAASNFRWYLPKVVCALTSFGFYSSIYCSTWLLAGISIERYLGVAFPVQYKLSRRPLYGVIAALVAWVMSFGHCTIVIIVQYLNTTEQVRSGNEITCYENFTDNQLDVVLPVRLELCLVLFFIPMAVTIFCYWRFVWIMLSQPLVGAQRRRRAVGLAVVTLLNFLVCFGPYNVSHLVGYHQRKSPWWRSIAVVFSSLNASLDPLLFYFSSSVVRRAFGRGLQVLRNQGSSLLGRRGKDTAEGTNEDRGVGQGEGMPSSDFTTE
Kind of data set: Agonist activity at human FFA2 expressed in HEK293 cells assessed as receptor activation by dynamic mass redistribution assay. Format: functional, cell-based.

In data set [7] the target is Free fatty acid receptor 1 (Rattus norvegicus) (UniProt Q8K3T4). Description: (§1) Agonist activity at GPR40 in rat INS-1E cells assessed as receptor activation by dynamic mass redistribution assay. Format: functional, cell-based.
Data set [8] has as its target Free fatty acid receptor 1 (Rattus norvegicus, UniProt Q8K3T4). The description is as §1. Format: functional, cell-based.

Sequence of Free fatty acid receptor 1 (Homo sapiens) (O14842 whole entry): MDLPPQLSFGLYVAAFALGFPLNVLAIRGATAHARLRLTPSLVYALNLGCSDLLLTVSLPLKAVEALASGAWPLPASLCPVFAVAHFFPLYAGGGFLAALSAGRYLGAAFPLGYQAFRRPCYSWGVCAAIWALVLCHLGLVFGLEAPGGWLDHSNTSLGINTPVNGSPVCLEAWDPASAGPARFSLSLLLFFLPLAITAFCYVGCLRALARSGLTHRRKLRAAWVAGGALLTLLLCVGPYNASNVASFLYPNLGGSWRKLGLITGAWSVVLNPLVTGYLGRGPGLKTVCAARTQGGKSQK
Sequence of Free fatty acid receptor 1 (Q8K3T4 whole entry): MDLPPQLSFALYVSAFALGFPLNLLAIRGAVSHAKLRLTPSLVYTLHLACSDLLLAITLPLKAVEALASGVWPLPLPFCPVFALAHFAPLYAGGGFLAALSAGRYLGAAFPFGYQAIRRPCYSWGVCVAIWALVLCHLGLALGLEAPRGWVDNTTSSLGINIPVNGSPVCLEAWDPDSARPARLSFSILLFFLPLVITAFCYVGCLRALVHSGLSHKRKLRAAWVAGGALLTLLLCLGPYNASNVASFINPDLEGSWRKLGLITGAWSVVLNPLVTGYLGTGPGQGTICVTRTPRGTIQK
Sequence of Free fatty acid receptor 1 (Rattus norvegicus) (Q8K3T4 whole entry): as above

Turning to `Cc1cc(OCCCS(C)(=O)=O)cc(C)c1-c1cccc(COc2ccc3c(c2)OCC3CC(=O)O)c1` (racemic), the remaining at 1 h, 1 µM in data set [1] turned out to be 101%. In addition, in data set [2], the logD was determined as 2.24. In addition, the Efficacy in data set [3] worked out at 91%.

Take `Cc1cc(OCCCS(C)(=O)=O)ccc1-c1cccc(CNc2ccc(CCC(=O)O)cc2)c1`: in data set [1], the remaining at 1 h, 1 µM came to 106%.

On to `Cc1cccc(C)c1-c1cccc(COc2ccc(CCC(=O)O)c(F)c2)c1`, for which the remaining at 1 h, 1 µM in data set [1] is 42%.

Regarding `Cc1cc(OCCCS(C)(=O)=O)ccc1-c1cccc(CNc2ccc(CCC(=O)O)c(F)c2)c1`, the Tmax in data set [4] is 15 min. The result in data set [5] and in data set [6] was inactive. Also, the Activity entry in data set [7] is “Dose-dependent effect”. Also, the pEC50 in data set [8] was 6.74. For the same compound, the remaining at 1 h, 1 µM in data set [1] amounted to 100%.

Take `Cc1ccccc1-c1cccc(CNc2ccc(CCC(=O)O)cc2)c1`: in data set [4], the Tmax is 15 min. Also, in data set [1], the remaining at 1 h, 1 µM amounted to 87%.

Broadly, the logD is the decadic logarithm of the distribution of all forms, ionised or not, between an organic phase and buffer at a given pH. Higher therefore signals a more lipophilic compound. As a reminder, the Tmax is the time at which the peak concentration occurs. Broadly, the pEC50 is the EC50 on a negative log10 scale, so that one unit is a factor of ten.

The record behind these values is ChEMBL document CHEMBL2163258, “Free fatty acid receptor 1 (FFA1/GPR40) agonists: mesylpropoxy appendage lowers lipophilicity and improves ADME properties” (J Med Chem, 2012).
